In brackets after ≈: the same amount, converted by molar mass.
How the values were obtained:
MTT cytotoxicity assay = assay type: cell-based; conditions: human
Method in brief: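 Human CCD 841 CoN colon epithelial cells were grown in RPMI-1640 with 10% FBS, 1% penicillin/streptomycin, 1% L-glutamine and amphotericin B at 37 °C under 5% CO2. They were seeded at 5x10^3 cells/well, then treated 24 h later with test compound at 1.95–1000 µg/ml for 24 h. MTT solution (5 mg/mL) was added for 3 h at 37 °C, formazan dissolved in DMSO, and absorbance read at 540 nm. IC50 was obtained by regression of proliferation against concentration.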

[1] = tested on: Candida albicans (ATCC 24433); test: Broth microdilution MIC90; assay type: cell-based; conditions: ATCC24433, read-out: MIC90 Ca

| MIC90 [1] | Compound | IC50 at 24 h (MTT cytotoxicity assay) |
| --- | --- | --- |
| – | O=C(N/N=C/c1ccc([N+](=O)[O-])o1)c1ccc(O)cc1 [Nifuroxazide] | 122 µg/mL (≈ 443 µM) |
| 7.8 µg/mL (≈ 14.7 µM) | CC(=O)N1CCN(c2ccc(OCC3COC(Cn4ccnc4)(c4ccc(Cl)cc4Cl)O3)cc2)CC1 (centres unmarked) [Ketoconazole] | – |

From paper PMC5543573 (Current Pharmaceutical Design, 2017)
